Measured values: ChEMBL document CHEMBL4219101, “Discovery of 18β-glycyrrhetinic acid conjugated aminobenzothiazole derivatives as Hsp90-Cdc37 interaction disruptors that inhibit cell migration and reverse drug resistance” (Bioorg Med Chem, 2018)

Assays:
[1] = Inhibition of His-tagged full-length Hsp90 (unknown origin)/GST-tagged Cdc37M (unknown origin) interaction after 1 hr by HTRF assay; design: species or system Homo sapiens
Procedure, shortened: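 TR-FRET in PBS containing 400 mM KF, pH 7.3. His-tagged full-length Hsp90 and GST-Cdc37M, each 250 nM final, incubated with compound for 1 h at 37 °C. Anti-GST-Cryptate and anti-6His-XL665 then added for a further 0.5 h at 37 °C. Excitation 320 nm, emission 665/620 nm, reported as ratio ×10,000. Negative and blank controls run in each assay.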

A549 = experiment: Antiproliferative activity against human A549 cells after 48 hrs by MTT assay; format: functional, cell-based; conditions: A549, 48 h
Procedure, shortened: (§1)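 Cells in log phase seeded at about 1.0 × 10^5 cells/mL in 96-well plates, left 12 h at 37 °C, 5% CO2. Compounds dissolved in DMSO, added at 2.5, 5, 10, 20 and 50 µM, 48 h exposure. Absorbance read at 570/630 nm dual wavelength. Survival expressed relative to negative control. IC50 by Bliss method (n = 5), tests done in triplicate.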

MCF7 = experiment: Antiproliferative activity against human MCF7 cells after 48 hrs by MTT assay; format: functional, cell-based; conditions: MCF7, 48 h; procedure, shortened: as §1
HepG2 = experiment: Antiproliferative activity against human HepG2 cells after 48 hrs by MTT assay; format: functional, cell-based; conditions: HepG2, 48 h; procedure, shortened: as §1
HCT-116 = experiment: Antiproliferative activity against human HCT116 cells after 48 hrs by MTT assay; format: functional, cell-based; conditions: HCT-116, 48 h; procedure, shortened: as §1

Row | Compound | IC50 [1] [µM] | IC50 (A549) [µM] | IC50 (MCF7) [µM] | IC50 (HepG2) [µM] | IC50 (HCT-116) [µM]
1 | CC(=O)O[C@H]1CC[C@]2(C)[C@H]3C(=O)C=C4[C@@H]5C[C@@](C)(C(=O)Nc6nc7ccc(Br)cc7s6)CC[C@]5(C)CC[C@@]4(C)[C@]3(C)CC[C@H]2C1(C)C | 81.9 | 69.7 | 78.1 | 86 | 76.8
2 | CCOC(=O)[C@@]1(C)CC[C@]2(C)CC[C@]3(C)C(=CC(=O)[C@@H]4[C@@]5(C)CC[C@H](OC(=O)CCC(=O)Nc6nc7ccc(C)cc7s6)C(C)(C)[C@@H]5CC[C@]43C)[C@@H]2C1 | 14.9 | 19.1 | 22.5 | 27.5 | 23.6
3 | CC(=O)O[C@H]1CC[C@]2(C)[C@H]3C(=O)C=C4[C@@H]5C[C@@](C)(C(=O)Nc6nc7ccc(C)cc7s6)CC[C@]5(C)CC[C@@]4(C)[C@]3(C)CC[C@H]2C1(C)C | > 100 | > 100 | > 100 | > 100 | > 100
4 | COc1cccc2sc(NC(=O)[C@@]3(C)CC[C@]4(C)CC[C@]5(C)C(=CC(=O)[C@@H]6[C@@]7(C)CC[C@H](O)C(C)(C)[C@@H]7CC[C@]65C)[C@@H]4C3)nc12 | > 100 | 76 | 74.5 | 86.3 | 74.7
5 | CC1(C)[C@@H](O)CC[C@]2(C)[C@H]3C(=O)C=C4[C@@H]5C[C@@](C)(C(=O)Nc6nc7c(Br)cccc7s6)CC[C@]5(C)CC[C@@]4(C)[C@]3(C)CC[C@@H]12 | > 100 | > 100 | > 100 | > 100 | > 100
6 | O=c1[nH]cc(F)c(=O)[nH]1 [FLUOROURACIL] |  | 19.5 | 15.8 | 23.6 | 17.2
7 | Cc1cccc2sc(NC(=O)[C@@]3(C)CC[C@]4(C)CC[C@]5(C)C(=CC(=O)[C@@H]6[C@@]7(C)CC[C@H](O)C(C)(C)[C@@H]7CC[C@]65C)[C@@H]4C3)nc12 | > 100 | > 100 | > 100 | > 100 | > 100
8 | CCOC(=O)[C@@]1(C)CC[C@]2(C)CC[C@]3(C)C(=CC(=O)[C@@H]4[C@@]5(C)CC[C@H](OC(=O)CCC(=O)Nc6nc7c(C)cccc7s6)C(C)(C)[C@@H]5CC[C@]43C)[C@@H]2C1 | 21.9 | 22.8 | 26.5 | 31.8 | 26.3
9 | CC1(C)[C@@H](O)CC[C@]2(C)[C@H]3C(=O)C=C4[C@@H]5C[C@@](C)(C(=O)Nc6nc7ccc(Cl)cc7s6)CC[C@]5(C)CC[C@@]4(C)[C@]3(C)CC[C@@H]12 | 36.9 | 22.8 | 16.5 | 21.8 | 16.3
10 | CC(=O)O[C@H]1CC[C@]2(C)[C@H]3C(=O)C=C4[C@@H]5C[C@@](C)(C(=O)Nc6nc7ccc(Cl)cc7s6)CC[C@]5(C)CC[C@@]4(C)[C@]3(C)CC[C@H]2C1(C)C | 77.6 | 62.6 | 66.7 | 73.1 | 68.5
11 | COc1cccc2sc(NC(=O)[C@@]3(C)CC[C@]4(C)CC[C@]5(C)C(=CC(=O)[C@@H]6[C@@]7(C)CC[C@H](OC(C)=O)C(C)(C)[C@@H]7CC[C@]65C)[C@@H]4C3)nc12 | > 100 | > 100 | > 100 | > 100 | > 100
12 | CC(=O)O[C@H]1CC[C@]2(C)[C@H]3C(=O)C=C4[C@@H]5C[C@@](C)(C(=O)Nc6nc7c(F)cccc7s6)CC[C@]5(C)CC[C@@]4(C)[C@]3(C)CC[C@H]2C1(C)C | > 100 | > 100 | > 100 | > 100 | > 100
13 | COc1ccc2nc(NC(=O)[C@@]3(C)CC[C@]4(C)CC[C@]5(C)C(=CC(=O)[C@@H]6[C@@]7(C)CC[C@H](O)C(C)(C)[C@@H]7CC[C@]65C)[C@@H]4C3)sc2c1 | 62.4 | 51.1 | 52.7 | 60.1 | 54.2
